The term inhibition denotes the drop in the measured response relative to a control, in per cent.

Data on seven compounds can be found in PubChem BioAssay.

The source made the active and inactive calls.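 How the source made its calls, unless noted: active means NADPH fluorescence slope more negative than the mean of all samples by about 3 SD, 99.7% confidence; inactive means the rest.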

Experiment [1] can be described thus: inhibitors of TNFa-induced NFkB p65 translocation, primary screen, imaging, HUVEC, MLSMR starter and 10KST1 sets (AID 438;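 active means inhibition above 20% together with a positive visual image hit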;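 further: compound added about 3h40 before a 20 min TNFalpha stimulation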;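 on inhibition: signal is the nuclear over cytoplasmic p65 intensity ratio per well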). To be noted: HUVEC TNFa-induced p65 nuclear translocation; cell count: measured here: nuclei count (cytotoxicity indicator), at 2.08 µM; inhibition: at 2 µM, stronger effect = higher value, 0% TNFa-plus-vehicle, 100% no-TNFa wells.
Experiment [2] is described as follows: endothelial E-selectin expression blockers – imaging, HUVEC, immunofluorescence, MLSMR starter and 10KST1 sets, primary screen (AID 487;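 active means visually confirmed hit in the image check and inhibition above 20%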;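 on inhibition: signal is fraction of cell area covered by stained E-selectin grains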;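 on nuclei count: 100% = median nuclei count of all wells on the same plate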). As to conditions: HUVEC TNFalpha-induced E-selectin immunofluorescence imaging, at 2 µM; inhibition: stronger effect = higher value; nuclei count: measured here: cell number, toxicity.
The nature of experiment [3]: Primary imaging screen for DUSP6 inhibitors that restore phospho-Erk in transfected HeLa cells, chemical complementation (AID 609;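 active means compounds giving at least 50% inhibition in the cell-based MKP-3 phosphatase rescue imaging test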;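 on inhibition: phospho-Erk level distribution per well compared with pooled transfected vehicle control wells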). To be noted: HeLa MKP-3 transfected, phospho-Erk imaging KS statistic, at 10 µM, cells stimulated with TPA for 15 min.
Experiment [4] concerns the target Dual specificity protein phosphatase 6 (Homo sapiens) (UniProt Q16828). The description is as above. As to conditions: HeLa MKP-3 transfected, phospho-Erk imaging KS statistic; at 10 µM; stronger effect = higher value; cells stimulated with TPA for 15 min.
The target of experiment [5] is Voltage-gated potassium channel subunit beta-2 (Rattus norvegicus) (UniProt P62483). The experiment can be described thus: inhibitors of rat Kvbeta2 reductase activity – biochemical, NADPH fluorescence, primary screen (AID 622;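 active means fluorescence slope higher than the sample average by over 3 SD, cut at about -0.22 in these data, passing the limit was not always enough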;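 further: slope of raw intensity against log time taken from 70 to 1610 s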). As to conditions: recombinant KvBeta, 4-cyanobenzaldehyde reduction, at 10 µM, stronger effect = higher value.
Voltage-gated potassium channel subunit beta-2 (Rattus norvegicus), sequence (P62483 whole entry, looked up): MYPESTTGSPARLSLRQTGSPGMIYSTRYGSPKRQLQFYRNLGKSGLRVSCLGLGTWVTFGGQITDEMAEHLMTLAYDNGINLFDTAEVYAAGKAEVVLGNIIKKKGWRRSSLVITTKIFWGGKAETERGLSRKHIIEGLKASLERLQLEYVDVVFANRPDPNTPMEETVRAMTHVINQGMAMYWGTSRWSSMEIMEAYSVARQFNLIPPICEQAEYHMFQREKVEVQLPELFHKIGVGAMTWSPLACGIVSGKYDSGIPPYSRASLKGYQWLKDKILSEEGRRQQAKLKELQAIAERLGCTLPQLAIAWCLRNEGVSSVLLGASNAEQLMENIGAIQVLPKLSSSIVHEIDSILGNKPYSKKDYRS
Experiment [6] has the same target. As to the kind of experiment: enhancers of rat Kvbeta2 NADPH turnover – biochemical, NADPH fluorescence, primary screen (AID 623).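 Further: fluorescence intensity change per second fitted from 20 to 320 s.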 As to conditions: Recombinant KvBeta, NADPH fluorescence decrease slope, 10 min; at 10 µM; stronger effect = lower value.
The target of experiment [7] is Muscarinic acetylcholine receptor M4 (Homo sapiens) (UniProt P08173). The experiment can be described thus: M4-linked GIRK flux change, two-sided – cell-based, HEK293 M4/GIRK, thallium flux, BTC-AM, M4 allosteric agonist project, primary screen (AID 625;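 active means fluorescence slope after compound addition differing from the mean of all tested samples at 99.7% confidence, mostly higher but some lower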;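 further: thallium influx through GIRK channels coupled to M4 in HEK293 cells with BTC-AM dye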). To be noted: at 10 µM, actives lie on both sides. A digest of the protocol:
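Material: M4/GIRK1/GIRK2 stable HEK293 cell line. Medium: pH 7.3 thallium assay buffer. Dosing: single compound concentration, 10 µM final. Schedule: 1 h dye loading, 2 min kinetic read. Measured by: kinetic fluorescence with BTC-AM dye. Read-out: post-addition slope, 15–24 s, of baseline-normalized fluorescence. Benchmarks: carbachol and DMSO controls.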

Experiment [8] is described as follows: inhibitors of larval lipid processing in zebrafish, primary screen, whole organism, PED6 fluorescence, gall bladder and intestine (AID 686;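 active means a full or partial loss of lipid-probe fluorescence in the fish gall bladder, intestine or both, judged by eye; inactive means no fluorescence loss, or compound toxic to the fish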;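 further: larvae 5 to 7 days old with five fish per well; signal comes from phospholipase A2 cleavage of quenched PED6 carried via bile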). To be noted: Zebrafish larvae PED6 lipid processing, fluorescence scoring; screened at 20 µM (by protocol). Put shortly: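 System: live zebrafish larvae aged 5-7 days, whole organism; measure: graded gall bladder and intestinal fluorescence inhibition per well; incubation: overnight exposure; reagent: ingested quenched lipid PED6 at 100 nM; signal: By-eye fluorescence microscopy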

Experiment [9] can be described thus: loss of swimming-algae plug formation – whole organism, Chlamydomonas reinhardtii, WT vs cilia-less mutant, absorbance, 96-well, primary screen (AID 463189;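 active means inhibition at or above 50% relative to wild type and mutant plate controls; inactive means inhibition below 50%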;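 further: 0% = wild type cc124 cells in DMSO and 100% = ciliumless bld1 mutant cells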). As to conditions: Chlamydomonas reinhardtii gravitaxis, OD600 absorbance, 2 days; at 10 µM; stronger effect = higher value.
Setting [10] is: measured here: cell density z-score.
The mark [11] stands for this setting: measured here: nuclear c-Myc green intensity z-score.
The mark [12] stands for this setting: measured here: nuclear pErk red intensity z-score, stronger effect = higher value.

Muscarinic acetylcholine receptor M4 (Homo sapiens), sequence (P08173 whole entry, looked up): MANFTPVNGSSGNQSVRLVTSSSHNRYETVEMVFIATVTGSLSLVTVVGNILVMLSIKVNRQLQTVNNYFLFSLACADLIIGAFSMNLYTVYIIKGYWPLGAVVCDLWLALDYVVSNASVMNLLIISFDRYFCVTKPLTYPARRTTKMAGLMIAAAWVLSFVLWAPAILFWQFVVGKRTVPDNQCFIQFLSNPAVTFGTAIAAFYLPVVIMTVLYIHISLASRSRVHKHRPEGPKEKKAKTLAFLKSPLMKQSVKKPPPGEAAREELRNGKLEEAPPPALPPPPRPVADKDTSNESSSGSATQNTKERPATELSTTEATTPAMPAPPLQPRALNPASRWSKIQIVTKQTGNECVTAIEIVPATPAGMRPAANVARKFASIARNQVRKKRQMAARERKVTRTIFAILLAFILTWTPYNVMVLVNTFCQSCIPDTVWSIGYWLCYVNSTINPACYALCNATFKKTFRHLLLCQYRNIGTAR
Dual specificity protein phosphatase 6 (Homo sapiens), sequence (Q16828 whole entry, looked up): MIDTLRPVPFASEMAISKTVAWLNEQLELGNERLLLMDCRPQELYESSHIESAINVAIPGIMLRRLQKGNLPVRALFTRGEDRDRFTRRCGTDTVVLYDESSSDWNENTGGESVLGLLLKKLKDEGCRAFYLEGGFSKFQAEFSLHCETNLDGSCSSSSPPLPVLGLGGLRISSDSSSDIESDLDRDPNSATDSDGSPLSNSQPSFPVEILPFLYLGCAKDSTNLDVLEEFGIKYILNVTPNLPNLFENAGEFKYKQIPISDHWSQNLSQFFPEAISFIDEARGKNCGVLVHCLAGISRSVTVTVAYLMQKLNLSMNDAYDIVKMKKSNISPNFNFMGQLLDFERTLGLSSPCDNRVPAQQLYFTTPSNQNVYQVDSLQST

Consider `O=C1CC(c2ccccc2)n2nc(NS(=O)(=O)c3ccccc3)nc2N1` (stereo unspecified), for which the cell count in experiment [1] stood at 363. In addition, the inhibition in experiment [1] is -12.1% (inactive); in [2], -108% (inactive); in experiment [4], 14.4% (inactive); in [9], -8.7% (inactive). The same compound returned a nuclei count in experiment [2] of 114%. The values for the z-score in [3] (setting [10]), in experiment [3] (setting [11]) and in experiment [3] (setting [12]) were 1.38, -0.224 and -0.593, respectively. For the same compound, the fluorescence slope in experiment [5] was -0.486 (inactive); in [7] it was 0.00519 (inactive). Further, the NADPH fluorescence slope in experiment [6] was -2.9e-05 (inactive). For the same compound, the compound was called inactive in [8].

For the compound `N#Cc1nc(COc2ccc(Br)cc2)oc1NCCN1CCOCC1`, the cell count in experiment [1] was 510. The inhibition is -5.5% (inactive) in [1], -38.7% (inactive) in [2], 7.7% (inactive) in experiment [4] and -13.6% (inactive) in experiment [9]. The nuclei count in [2] came to 169%. Besides, the figures for the z-score in [3] (setting [10]), in [3] (setting [11]) and in experiment [3] (setting [12]) were 0.361, 0.776 and 1.07, respectively. Also, the fluorescence slope is -0.432 (inactive) in experiment [5] and 0.00542 (inactive) in [7]. Also, in [6], the NADPH fluorescence slope was -4.4e-05 (inactive). Also, the compound was classed as inactive in experiment [8].

In the case of `Cc1ccc(N2C(=O)CC(Cn3nc(C)cc3C)C2=O)cc1` (stereo unspecified), the cell count in [1] was 471. Moreover, the inhibition in [1] is -3.4% (inactive); in [2], 5.8% (inactive); in [4], 11.9% (inactive); in experiment [9], 25.4% (inactive). Also, the nuclei count in experiment [2] amounted to 98.6%. Further, the figures for the z-score in [3] (setting [10]), in experiment [3] (setting [11]) and in experiment [3] (setting [12]) were 0.966, -0.538 and -0.159, respectively. Besides, the fluorescence slope in [5] is -0.387 (inactive); in [7], 0.00565 (inactive). In experiment [6], the NADPH fluorescence slope is -2e-06 (inactive). For the same compound, in experiment [8], the compound was classed as inactive.

For `OCCOCCNc1ncnc2c1cnn2-c1ccc(Cl)cc1`, the cell count in [1] was determined as 578. For the same compound, the inhibition was -11.9% (inactive) in experiment [1], -74.5% (inactive) in experiment [2], -4.59% (inactive) in experiment [4] and 26.1% (inactive) in [9]. The compound also yielded a nuclei count in experiment [2] of 181%. In addition, the z-score in experiment [3] (setting [10]) is 0.588; in experiment [3] (setting [11]) it was -0.286; in experiment [3] (setting [12]), 0.737. Further, the figures for the fluorescence slope in experiment [5] and in experiment [7] were -0.308 (inactive) and 0.00585 (inactive), respectively. Also, in experiment [6], the NADPH fluorescence slope is -2.8e-05 (inactive). Further, the compound was called inactive in experiment [8].

For the compound `O=C1CC(C(=O)O)c2ccccc2N1` (stereo unspecified), the cell count in [1] came to 589. For the same compound, the inhibition in experiment [1] was 5.9% (inactive); in experiment [2] it was -180% (inactive); in experiment [4], 15.4% (inactive); in [9], 6% (inactive). In addition, the nuclei count in experiment [2] was 135%. For the same compound, the z-score is 0.749 in [3] (setting [10]), 0.0521 in [3] (setting [11]) and -0.602 in [3] (setting [12]). Also, the fluorescence slope in [5] was -0.465 (inactive); in experiment [7] it was 0.00465 (inactive). Moreover, the NADPH fluorescence slope in experiment [6] was -0.000133 (inactive). Further, the outcome in experiment [8] was inactive.

Turning to `C/C(=N\O)C(=O)NCCCn1ccnc1`, the cell count in experiment [1] is 636. For the same compound, the inhibition in experiment [1] was -10.8% (inactive); in [2], 26.6% (inactive); in experiment [4], -0.233% (inactive); in [9], -9.7% (inactive). The nuclei count in [2] was found to be 94.5%. Also, the z-score in experiment [3] (setting [10]) was -0.252; in experiment [3] (setting [11]), 0.0271; in [3] (setting [12]), 0.47. The fluorescence slope in [5] was -0.478 (inactive); in experiment [7] it was 0.00635 (inactive). In addition, the NADPH fluorescence slope in experiment [6] was -0.000143 (inactive). For the same compound, the compound was called inactive in experiment [8].

Regarding `CCOC(=O)CNC(=O)CNC(=O)c1ccc(OCC(C)C)cc1`, the cell count in [1] is 694. In addition, the inhibition in experiment [1] was 2.1% (inactive); in [2], -9.7% (inactive); in experiment [4] it was -5.81% (inactive); in experiment [9] it was -6.07% (inactive). The compound further registered a nuclei count in experiment [2] of 146%. The z-score in experiment [3] (setting [10]) amounted to 0.797; in [3] (setting [11]) it was 0.341; in [3] (setting [12]), 0.093. For the same compound, the values for the fluorescence slope in [5] and in experiment [7] were -0.458 (inactive) and 0.00522 (inactive), respectively. Further, the NADPH fluorescence slope in [6] is -5.4e-05 (inactive). Also, the outcome in [8] was inactive.
